The results in this text go back to ChEMBL document CHEMBL4513216, “Probing the Open Global Health Chemical Diversity Library for Multistage-Active Starting Points for Next-Generation Antimalarials” (ACS Infect Dis, 2020).

This series in a line: Toxicity liver stage against HepG2, at 10uM. As to conditions: human, HepG2-A16-CD81EGFP cells; read-out: INHIBITION
Further details: test concentration 10 uM, cell line HepG2-A16-CD81EGFP. In kind it is cell-based. In outline:
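Uninfected HepG2-A16-CD81EGFP cells, 3 × 10^3 per well, 1536-well, plated on prespotted compound at 10 μM final, parasite-free screening media added to match infected plates; puromycin 10 μM positive, DMSO 0.5% negative; run in parallel with 48 h PbLuc assay at 37 °C, 5% CO2; viability by CellTiter-Glo luminescence, normalized to controls.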

In the case of `Cc1cccc(Oc2ccccc2CNC(=O)C2CCC(=O)NC2)c1` (stereo unspecified), the cytotoxicity at 10 µM was determined as 10.6%.

Turning to `CC(C)N1CCc2ncn(C(C)C)c2C1C(=O)N1CCN(C)CC1` (stereo unspecified), the cytotoxicity at 10 µM is -0.849%.

For `CN(c1ncccc1CNS(=O)(=O)N1CCOCC1)C1CCCCC1`, the cytotoxicity at 10 µM was 6.39%.

Regarding `Cc1cccc(CN2CCCn3c(nnc3Cn3cccn3)C2)n1`, the cytotoxicity at 10 µM was -0.124%.

With `OCC1CCCN1c1cc(NCc2cc3ccccc3o2)ncn1` (stereo unspecified), the cytotoxicity at 10 µM turned out to be 7.53%.

In the case of `Cc1ccc(SC2CCCC2)c(C(=O)NCCO)c1`, the cytotoxicity at 10 µM was -45.3%.

As to `O=C(CCc1ccsc1)N1CCC(Nc2cccnn2)CC1`, the cytotoxicity at 10 µM is -4.71%.

For the molecule `C=C(C)COc1cccc(C(=O)N(CC)Cc2noc(C)n2)c1`, the cytotoxicity at 10 µM is -4.15%.

On to `Cc1ccc(CNC(CCO)C2CCCCC2)nc1` (stereo unspecified), for which the cytotoxicity at 10 µM was -37.4%.

For the molecule `CCOc1ncccc1NC(=O)NC1CCN(c2ncccn2)CC1`, the cytotoxicity at 10 µM is -33.3%.

Turning to `COc1cccc(C(C)N2CCN(S(C)(=O)=O)CC2)c1` (stereo unspecified), the cytotoxicity at 10 µM was -8.42%.

For the molecule `CC(=O)N1CCCC(c2nc(N(C)C)ncc2-c2cccc(F)c2)C1` (stereo unspecified), the cytotoxicity at 10 µM is -34.8%.

In the case of `CCN1CC(COC(=O)c2cccc(Br)c2)CC1=O` (stereo unspecified), the cytotoxicity at 10 µM was determined as 4.91%.

As to `Cc1cc(-c2cnn(CCNC(=O)C3CC3)c2C2CC2)on1`, the cytotoxicity at 10 µM came to 11.7%.

As for `CNc1ncc(CN(C)C(=O)c2cccc(Cn3cccn3)c2)cn1`, the cytotoxicity at 10 µM turned out to be 1.32%.

On to `COc1ccccc1CN1C(=O)O[C@@H]2CN(S(=O)(=O)N(C)C)C[C@@H]21`, for which the cytotoxicity at 10 µM came to 2.54%.

With `Cc1ncc2c(c1CNC(=O)C1(C)CCCCO1)CCNC2` (stereo unspecified), the cytotoxicity at 10 µM was -27.9%.

On to `CCS(=O)(=O)N1CCC(NC(=O)c2cc(C(C)C)ccc2O)CC1`, for which the cytotoxicity at 10 µM was -5.16%.

On to `Cc1[nH]ccc1C(=O)N1CCC2(CC1)c1nc[nH]c1CCN2CC(C)C`, for which the cytotoxicity at 10 µM was found to be 7.31%.

With `COC(=O)C1CCN(CC2(c3ccc(C)cn3)CCNCC2)CC1`, the cytotoxicity at 10 µM is -0.471%.

On to `CC(C)NC(=O)N1CC[C@@H]2CN(S(C)(=O)=O)CCO[C@@H]2C1`, for which the cytotoxicity at 10 µM is -102%.

Take `Cc1nc(C2CCCN2CC(=O)N(Cc2ccsc2)C2CC2)no1` (stereo unspecified): the cytotoxicity at 10 µM is -12.1%.

With `CNC(=O)C1Cc2ccccc2CN1CCCc1ccccc1` (stereo unspecified), the cytotoxicity at 10 µM was determined as 4.23%.

On to `CCN(C)CCNC(=O)Cc1nc(-c2ccco2)oc1C`, for which the cytotoxicity at 10 µM is -12.5%.

With `CC1CN(C)CCN1C(=O)Nc1nc(-c2ccco2)cs1` (stereo unspecified), the cytotoxicity at 10 µM is -5.02%.

As for `CC(c1ccncc1)N(C)S(C)(=O)=O` (stereo unspecified), the cytotoxicity at 10 µM amounted to 1.18%.

For `COC1(CNC(=O)c2cccc(C#N)c2)CCSC1` (stereo unspecified), the cytotoxicity at 10 µM was -7.93%.

Take `CN1CCN(Cc2cn3c(n2)CN(C(=O)N2CCOCC2)CC3)CC1`: the cytotoxicity at 10 µM is -18.3%.

Regarding `CC(C)c1noc(CN(C)C(=O)c2ncn[nH]2)n1`, the cytotoxicity at 10 µM was found to be 6.2%.

For `CC(C)(C)c1cnc(CN2CCC(c3ccnn3CCO)CC2)o1`, the cytotoxicity at 10 µM is -3.15%.

For `COc1ccc(NCc2c[nH]nc2-c2cccnc2)cc1`, the cytotoxicity at 10 µM is -16.8%.

With `CN(c1ccccc1C(=O)O)S(=O)(=O)c1cccc2cccnc12`, the cytotoxicity at 10 µM was -0.996%.

For `COc1ccc(F)c(CN2CCCC3(CCN(C(=O)CSC)C3)C2)c1` (stereo unspecified), the cytotoxicity at 10 µM was 0.15%.

Turning to `CC(C)c1nc2cc(NC(=O)Cn3ccccc3=O)ccc2o1`, the cytotoxicity at 10 µM is -17.8%.

For `Cc1ccc(C(=O)NCc2cccnc2N(C)C)o1`, the cytotoxicity at 10 µM is -6.86%.

Take `CCc1ncc2c(n1)CN(CC(=O)Nc1nncs1)CC2`: the cytotoxicity at 10 µM was 1.74%.

Regarding `CCN1CCN(C(=O)c2cccn2Cc2ccccc2)CC1`, the cytotoxicity at 10 µM was -12.3%.

In the case of `O=C(NCC1CCC1)c1ccc(-n2ccnc2)nn1`, the cytotoxicity at 10 µM was found to be 2.18%.

`CCc1ccc(NC(=O)C2OC(c3cccs3)=NN2C(C)=O)cc1` (stereo unspecified): the cytotoxicity at 10 µM turned out to be 4.64%.

Consider `Cc1nc(C)c(C(=O)NCCNc2cc(N3CCCC3)ncn2)s1`, for which the cytotoxicity at 10 µM is -73.4%.

As to `CC(C)n1cc(-c2c(C#N)c(N)nc3c2COCC3)cn1`, the cytotoxicity at 10 µM came out at 17.2%.

As for `Cc1ccc(C(=O)N2CCC(Oc3c(C)cccc3C)CC2)c(=O)[nH]1`, the cytotoxicity at 10 µM was -2.51%.

Regarding `COC1CCN(C(=O)c2nn(-c3ccc(C(C)C)cc3)cc2O)CC1`, the cytotoxicity at 10 µM was -42.9%.

Regarding `CC(C)NC(=O)C(NC(=O)N1CCN(c2ccc(Cl)cc2)CC1)C(C)C` (stereo unspecified), the cytotoxicity at 10 µM was 5.69%.

With `c1cnc2c(c1)nc1n2[C@@H](CNCc2nccs2)COC1`, the cytotoxicity at 10 µM is -2.66%.

In the case of `O=C(C1CCOCC1)N1C[C@@H]2[C@@H](C1)OCC(=O)N2CC1CC1`, the cytotoxicity at 10 µM was 2.29%.

For `COCCc1noc(CN2CCCC2c2noc(C)n2)n1` (stereo unspecified), the cytotoxicity at 10 µM turned out to be 4.73%.

Consider `CN(C)c1ncc(-c2cc(C(=O)NC(C)(C)CO)n(CC3CC3)c2)cn1`, for which the cytotoxicity at 10 µM is -13.4%.

Consider `O=C(c1ccc(C(F)(F)F)nc1)N1CCCC(n2cncn2)C1` (stereo unspecified), for which the cytotoxicity at 10 µM is -10.6%.

For `COc1ccc(CCC(=O)N2CCNCC2C(=O)N2CCOCC2)cc1` (stereo unspecified), the cytotoxicity at 10 µM turned out to be 4.34%.

As for `CCS(=O)(=O)N1CCC2(CN(c3cc(OC)ncn3)C2)C1`, the cytotoxicity at 10 µM is 0.325%.

With `O=C(C1CCOCC1)N1CCO[C@H]2[C@@H](OCc3ccncc3)CC[C@@H]21`, the cytotoxicity at 10 µM worked out at 5.54%.

As to `Cc1ccc(N2CCO[C@H]3CN(Cc4cnn(C)c4)C[C@H]32)nn1`, the cytotoxicity at 10 µM was found to be 3.86%.

With `CC(Nc1nc2c(cnn2C)c(=O)[nH]1)c1ccc2c(c1)CCCC2` (stereo unspecified), the cytotoxicity at 10 µM was 9.62%.

Consider `O=C(CN1CCCC(c2ccn[nH]2)C1)Nc1nncs1` (stereo unspecified), for which the cytotoxicity at 10 µM is -43.9%.

Take `CCOc1ncc(NC(=O)c2ccccn2)c(OCC)n1`: the cytotoxicity at 10 µM was -0.191%.

For `CN1CCCN(S(=O)(=O)c2cn(C)cn2)c2cc(F)ccc21`, the cytotoxicity at 10 µM was 6.06%.

Consider `Cc1cnn(CC2CCCN2CC(=O)Nc2cc(C)no2)c1` (stereo unspecified), for which the cytotoxicity at 10 µM is 2.27%.

For `CCCNC(=O)NC(=O)CN1C=Nc2ccccc2S1(=O)=O`, the cytotoxicity at 10 µM is -3.12%.

`CC(C)CCN1CCC2(CNS(=O)(=O)c3cccnc3O2)C1` (stereo unspecified): the cytotoxicity at 10 µM worked out at 4.1%.

With `c1ccc(-n2cncn2)c(CNCCn2cccn2)c1`, the cytotoxicity at 10 µM was -4.29%.

`COCCN1CCOCC2(CCCN(Cc3ccc(C)o3)C2)C1` (stereo unspecified): the cytotoxicity at 10 µM was -5.58%.

With `c1cc(CNCc2ccnc(N3CCOCC3)c2)c2c(c1)OCCO2`, the cytotoxicity at 10 µM was -4.66%.

Consider `CC[C@@H]1N(Cc2ccc(C)o2)CCC[C@]12CCC(=O)N2CCOC`, for which the cytotoxicity at 10 µM was found to be 10.5%.

As to `O=C(C1SCCc2sccc21)N1CCN(C2CC2)C(=O)C1` (stereo unspecified), the cytotoxicity at 10 µM was 3.24%.

For the molecule `O=C(N1CCCO1)[C@@]12CCO[C@@H]1CCN(Cc1ccc(F)cc1)C2`, the cytotoxicity at 10 µM is -6.1%.

`CNc1nc(CN2C[C@@H](NC(C)=O)[C@H](c3ccc(C)o3)C2)cs1`: the cytotoxicity at 10 µM was -42.4%.

On to `O=C1CCCc2cc(S(=O)(=O)NCc3ccccn3)ccc2N1`, for which the cytotoxicity at 10 µM came out at 2.41%.

`CCN1CCCC2(CCN(Cc3nnc(C4CC4)o3)C2)C1=O` (stereo unspecified): the cytotoxicity at 10 µM came to 1.56%.

In the case of `Fc1cccc(-c2c[nH]c([C@@H]3COCCN3C3CCOCC3)n2)c1`, the cytotoxicity at 10 µM was -1.31%.

With `CC(=O)N1CCN(C(=O)NCc2ccccc2Cn2ccnc2)CC1`, the cytotoxicity at 10 µM turned out to be 0.243%.

With `Cc1ccc(-c2nnc(NC(=O)c3ccn(C)c(=O)c3)[nH]2)s1`, the cytotoxicity at 10 µM is -1.15%.

On to `CCNC(=O)[C@@H]1C[C@@H](NC(=O)c2ccsc2)CN1CCCSC`, for which the cytotoxicity at 10 µM was -117%.

As to `O=C(NC1CC1)c1cc(C2CCCN(Cc3ccccn3)C2)no1` (stereo unspecified), the cytotoxicity at 10 µM was -31.9%.

As to `COCCN1C[C@H]2[C@@H](C1)N(C(=O)c1cccc(OC)c1)CC[C@H]2OC`, the cytotoxicity at 10 µM amounted to 3.56%.

As for `Cc1noc(CCNC(=O)c2ccc(N(C)C)c(F)c2)n1`, the cytotoxicity at 10 µM amounted to 6.05%.

Consider `Cc1ccc(S(=O)(=O)NCc2[nH]ncc2Br)cc1F`, for which the cytotoxicity at 10 µM was determined as 12.6%.

As to `COCc1ccccc1C(=O)OCc1noc(C)n1`, the cytotoxicity at 10 µM came to 7.01%.

As for `CCc1noc(CNc2ccc(F)cc2OCC2CC2)n1`, the cytotoxicity at 10 µM is -7.21%.

With `CC(NC(=O)NCCS(C)(=O)=O)c1ccc2c(c1)CCC(=O)N2` (stereo unspecified), the cytotoxicity at 10 µM came to 1.39%.

As for `Cc1ccc(NCc2cnc3n2CCN(c2ncccn2)CC3)nn1`, the cytotoxicity at 10 µM stood at 7.31%.

As for `O=C(C1CCOC1)N1C[C@H]2CN(Cc3ccncc3)C(=O)[C@H]2C1` (stereo partly specified), the cytotoxicity at 10 µM is -105%.

For the molecule `C[S+]([O-])CCNCc1ccc(OCc2cscn2)cc1` (stereo unspecified), the cytotoxicity at 10 µM was -138%.

`Cc1csc(CN(C)CCCOc2cccc(C#N)c2)n1`: the cytotoxicity at 10 µM was -7.03%.

For the molecule `Cc1cc(C)c2cc(C(=O)N3CCN(Cc4ccco4)CC3)[nH]c2c1`, the cytotoxicity at 10 µM is -51.4%.

Consider `Cc1ccccc1-c1noc(C2CC(C(C)C)=NO2)n1` (stereo unspecified), for which the cytotoxicity at 10 µM is -14.6%.

On to `Cc1nn(C)c(C)c1C(=O)NC(C)CC(=O)c1cccs1` (stereo unspecified), for which the cytotoxicity at 10 µM is -5.08%.

Regarding `Cc1nc(N)nc(N2CCOc3ccc(CO)cc3C2)c1C`, the cytotoxicity at 10 µM came out at 4.23%.

For `CN(C)C(=O)c1ccc(OC2CCOCC2)cc1`, the cytotoxicity at 10 µM was -2%.

Take `O=C(C1CC1)N1CCN(Cc2ccncc2)c2ncccc2C1`: the cytotoxicity at 10 µM was -3.88%.

For the molecule `CN(C(=O)C1CSCN1S(=O)(=O)c1ccc(F)cc1)C1CC1` (stereo unspecified), the cytotoxicity at 10 µM was 1.18%.

With `N#Cc1cccc(Cl)c1NCCCc1nc(=O)[nH][nH]1`, the cytotoxicity at 10 µM is 24.2%.

As to `CC(C)N1CCO[C@H]2CN(C(=O)c3ccncc3)C[C@H]21`, the cytotoxicity at 10 µM was -74.3%.

Regarding `Cc1ccc(C(=O)N2CCN(CC(C)O)CC2)cc1S(C)(=O)=O` (stereo unspecified), the cytotoxicity at 10 µM is -2.96%.

As for `Cc1ccc(C(=O)Nc2ccc(N3CCCC3)cn2)cc1F`, the cytotoxicity at 10 µM came out at 47.4%.

Consider `COC(=O)c1ccc(C2SCC(=O)Nc3c2cnn3C(C)(C)C)cc1` (stereo unspecified), for which the cytotoxicity at 10 µM worked out at 2.06%.
